Measurements reported in ChEMBL document CHEMBL2331236, “Synthesis and biological evaluation of 1-(2-hydroxy-3-phenyloxypropyl)piperazine derivatives as T-type calcium channel blockers” (Bioorg Med Chem Lett, 2013).
Values belong to the compound of their own block, whether it stands above or below them.

Key:
[1] = target: T1, Voltage-dependent T-type calcium channel subunit alpha-1G (Homo sapiens, UniProt O43497); test: Inhibition of alpha-1G calcium channel in human HEK293 cells at 10 uM by FDSS6000 fluorescence-based assay
[2] = target: Voltage-gated inwardly rectifying potassium channel KCNH2 (Homo sapiens, UniProt Q12809); test: Inhibition of human ERG
[3] = target: T1, Voltage-dependent T-type calcium channel subunit alpha-1G; test: Inhibition of alpha-1G calcium channel in human HEK293 cells by whole-cell patch-clamp method; type: cell-based
Outline: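 Whole-cell recordings used α1G T-type channels. Pipette solution (mM): 130 KCl, 11 EGTA, 5 Mg-ATP, 10 HEPES, pH 7.4. Bath (mM): 140 NaCl, 2 CaCl2, 10 HEPES, 10 glucose, pH 7.4. Currents were evoked every 15 s by a 50 ms step from −100 to −30 mV. IC50 for peak-current inhibition came from dose-response curve fitting of raw data.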

[4] = system: HEK293; test: Selectivity ratio of IC50 for human ERG to IC50 for alpha-1G calcium channel in human HEK293 cells; type: cell-based
[5] = Ratio of AUC in brain to AUC in plasma of ICR mouse at 10 mg/kg, po; type: ADME, organism-based; set-up: dose 10 mg/kg, route oral
Outline: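 ICR mice dosed orally at 10 mg/kg; plasma and brain sampled over time (n = 3 per time point). AUC (taken as dose/clearance) computed for each matrix from mean concentration–time profiles; brain-to-plasma ratio reported as AUCbrain/AUCplasma […], from mean values.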

[6] = AUClast in ICR mouse plasma at 10 mg/kg, po; type: ADME, organism-based; set-up: time 0 - last, dose 10 mg/kg, route oral
Outline: (§1)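 ICR mice were dosed orally at 10 mg/kg, with n = 3 per time point. Plasma and brain concentrations were followed over time. Cmax, Tmax, AUClast, AUC0-∞ and terminal half-life were taken from the concentration–time profiles, and values are means.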

[7] = AUC (0 to infinity) in ICR mouse plasma at 10 mg/kg, po; type: ADME, organism-based; set-up: time infinity, dose 10 mg/kg, route oral
Outline: as §1

[8] = Tmax in ICR mouse brain at 10 mg/kg, po; type: ADME, organism-based; set-up: dose 10 mg/kg, route oral
Outline: as §1

[9] = Terminal half life in ICR mouse plasma at 10 mg/kg, po; type: ADME, organism-based; set-up: dose 10 mg/kg, route oral; conditions: read-out: beta t1/2
Outline: as §1

[10] = (§2) AUClast in ICR mouse brain at 10 mg/kg, po; type: ADME, organism-based; set-up: time 0 - last, dose 10 mg/kg, route oral; conditions: ICR, brain
Outline: as §1

[11] = Cmax in ICR mouse brain at 10 mg/kg, po; type: ADME, organism-based; set-up: dose 10 mg/kg, route oral
Outline: as §1

[12] = system: Brain; test: AUC (0 to infinity) in ICR mouse brain at 10 mg/kg, po; type: ADME, organism-based; set-up: dose 10 mg/kg, route oral, time infinity; conditions: in vivo
Outline: as §1

[13] = Oral bioavailability in ICR mouse at 10 mg/kg; type: ADME, organism-based; conditions: in vivo
[14] = Tmax in ICR mouse plasma at 10 mg/kg, po; type: ADME, organism-based; set-up: dose 10 mg/kg, route oral
Outline: as §1

[15] = Terminal half life in ICR mouse brain at 10 mg/kg, po; type: ADME, organism-based; set-up: dose 10 mg/kg, route oral; conditions: read-out: beta t1/2
Outline: as §1

[16] = Cmax in ICR mouse plasma at 10 mg/kg, po; type: ADME, organism-based; set-up: dose 10 mg/kg, route oral
Outline: as §1

[17] = system: Brain; test: as §2; type: ADME, organism-based; set-up: time 0 - last, dose 10 mg/kg, route oral; conditions: in vivo
Outline: as §1

T1 sequence (O43497 whole entry): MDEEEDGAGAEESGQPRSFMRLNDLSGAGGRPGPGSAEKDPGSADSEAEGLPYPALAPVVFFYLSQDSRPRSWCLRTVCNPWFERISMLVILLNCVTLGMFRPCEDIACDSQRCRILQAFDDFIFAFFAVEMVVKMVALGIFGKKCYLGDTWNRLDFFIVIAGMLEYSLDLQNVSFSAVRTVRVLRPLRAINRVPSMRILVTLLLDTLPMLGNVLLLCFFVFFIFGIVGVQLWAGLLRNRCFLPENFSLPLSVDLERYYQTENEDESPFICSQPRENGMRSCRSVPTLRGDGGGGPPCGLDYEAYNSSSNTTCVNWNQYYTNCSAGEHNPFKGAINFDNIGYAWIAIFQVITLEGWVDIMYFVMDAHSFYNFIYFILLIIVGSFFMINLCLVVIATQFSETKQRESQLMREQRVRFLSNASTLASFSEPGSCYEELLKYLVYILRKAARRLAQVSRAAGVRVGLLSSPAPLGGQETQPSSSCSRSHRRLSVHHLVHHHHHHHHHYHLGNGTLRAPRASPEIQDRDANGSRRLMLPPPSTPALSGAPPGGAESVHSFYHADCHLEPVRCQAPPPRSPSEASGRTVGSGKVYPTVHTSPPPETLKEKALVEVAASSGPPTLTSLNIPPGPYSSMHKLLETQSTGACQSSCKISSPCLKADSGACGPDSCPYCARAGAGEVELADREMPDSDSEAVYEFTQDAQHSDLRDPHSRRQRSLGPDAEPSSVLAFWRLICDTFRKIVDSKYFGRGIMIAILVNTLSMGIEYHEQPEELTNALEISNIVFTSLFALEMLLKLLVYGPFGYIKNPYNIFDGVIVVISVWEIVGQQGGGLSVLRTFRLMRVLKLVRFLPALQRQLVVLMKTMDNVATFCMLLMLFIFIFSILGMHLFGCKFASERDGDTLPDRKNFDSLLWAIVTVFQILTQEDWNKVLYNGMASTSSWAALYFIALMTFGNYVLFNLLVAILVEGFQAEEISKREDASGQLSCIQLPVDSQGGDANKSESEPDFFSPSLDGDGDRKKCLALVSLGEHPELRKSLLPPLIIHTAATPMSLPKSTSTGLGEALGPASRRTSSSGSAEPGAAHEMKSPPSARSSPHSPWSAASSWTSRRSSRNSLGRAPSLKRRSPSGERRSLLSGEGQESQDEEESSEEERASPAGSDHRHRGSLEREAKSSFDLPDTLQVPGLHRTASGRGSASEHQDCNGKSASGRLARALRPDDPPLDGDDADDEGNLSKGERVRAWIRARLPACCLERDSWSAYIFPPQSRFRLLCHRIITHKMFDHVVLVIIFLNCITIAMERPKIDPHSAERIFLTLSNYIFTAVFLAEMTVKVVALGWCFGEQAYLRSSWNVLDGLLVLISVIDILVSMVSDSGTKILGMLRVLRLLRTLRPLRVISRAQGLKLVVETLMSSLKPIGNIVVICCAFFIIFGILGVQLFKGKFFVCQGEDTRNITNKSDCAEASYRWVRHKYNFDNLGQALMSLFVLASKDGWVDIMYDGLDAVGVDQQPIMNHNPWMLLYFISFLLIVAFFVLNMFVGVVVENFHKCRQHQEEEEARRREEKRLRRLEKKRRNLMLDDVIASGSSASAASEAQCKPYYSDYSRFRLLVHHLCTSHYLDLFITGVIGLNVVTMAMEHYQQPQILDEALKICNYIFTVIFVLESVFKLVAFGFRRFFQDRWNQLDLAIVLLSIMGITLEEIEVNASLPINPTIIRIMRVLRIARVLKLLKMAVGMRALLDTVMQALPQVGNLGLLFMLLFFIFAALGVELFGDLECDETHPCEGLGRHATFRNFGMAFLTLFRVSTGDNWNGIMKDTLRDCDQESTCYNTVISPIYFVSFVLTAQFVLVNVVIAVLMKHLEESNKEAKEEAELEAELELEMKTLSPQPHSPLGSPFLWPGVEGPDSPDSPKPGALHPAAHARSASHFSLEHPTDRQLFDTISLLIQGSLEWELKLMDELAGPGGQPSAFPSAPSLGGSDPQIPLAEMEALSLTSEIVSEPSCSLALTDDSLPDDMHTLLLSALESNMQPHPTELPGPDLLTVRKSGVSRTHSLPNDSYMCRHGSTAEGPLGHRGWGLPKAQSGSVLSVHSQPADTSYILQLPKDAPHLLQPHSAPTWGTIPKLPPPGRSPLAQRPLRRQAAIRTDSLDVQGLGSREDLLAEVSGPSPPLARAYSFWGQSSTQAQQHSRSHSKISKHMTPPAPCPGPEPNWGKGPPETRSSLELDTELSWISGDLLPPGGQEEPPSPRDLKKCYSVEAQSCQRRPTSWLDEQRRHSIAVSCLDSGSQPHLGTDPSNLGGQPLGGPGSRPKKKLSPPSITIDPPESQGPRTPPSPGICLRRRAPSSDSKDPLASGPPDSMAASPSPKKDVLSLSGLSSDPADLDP
Voltage-gated inwardly rectifying potassium channel KCNH2, sequence (Q12809 whole entry): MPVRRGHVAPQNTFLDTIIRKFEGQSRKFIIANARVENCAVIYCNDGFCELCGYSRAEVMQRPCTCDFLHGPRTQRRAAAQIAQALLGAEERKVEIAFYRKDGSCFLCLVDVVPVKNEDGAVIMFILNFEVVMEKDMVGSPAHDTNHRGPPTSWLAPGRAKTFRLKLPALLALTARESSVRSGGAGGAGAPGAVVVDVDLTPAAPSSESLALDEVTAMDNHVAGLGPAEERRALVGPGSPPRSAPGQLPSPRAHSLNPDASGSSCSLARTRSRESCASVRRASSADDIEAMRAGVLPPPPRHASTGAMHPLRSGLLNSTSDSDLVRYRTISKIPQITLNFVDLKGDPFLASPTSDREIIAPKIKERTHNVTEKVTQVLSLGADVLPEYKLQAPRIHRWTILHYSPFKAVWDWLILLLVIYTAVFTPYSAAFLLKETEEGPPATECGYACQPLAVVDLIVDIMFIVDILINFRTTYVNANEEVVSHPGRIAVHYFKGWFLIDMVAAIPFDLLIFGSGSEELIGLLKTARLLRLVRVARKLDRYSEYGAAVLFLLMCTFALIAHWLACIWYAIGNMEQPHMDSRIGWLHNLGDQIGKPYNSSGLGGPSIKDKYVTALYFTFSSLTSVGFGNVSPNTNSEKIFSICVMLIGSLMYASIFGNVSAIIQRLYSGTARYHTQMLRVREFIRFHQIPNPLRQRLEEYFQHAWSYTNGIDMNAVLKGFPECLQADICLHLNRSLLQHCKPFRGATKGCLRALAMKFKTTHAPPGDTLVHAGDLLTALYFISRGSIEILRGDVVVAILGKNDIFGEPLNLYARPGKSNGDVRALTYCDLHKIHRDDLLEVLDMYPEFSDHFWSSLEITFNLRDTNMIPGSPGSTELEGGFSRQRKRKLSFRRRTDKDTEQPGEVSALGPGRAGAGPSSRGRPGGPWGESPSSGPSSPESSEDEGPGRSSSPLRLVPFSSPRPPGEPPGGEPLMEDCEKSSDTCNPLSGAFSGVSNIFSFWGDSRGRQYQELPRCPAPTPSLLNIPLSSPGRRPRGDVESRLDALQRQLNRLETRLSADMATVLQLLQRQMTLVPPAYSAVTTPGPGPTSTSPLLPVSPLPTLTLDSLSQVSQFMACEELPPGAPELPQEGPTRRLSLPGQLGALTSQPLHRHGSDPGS

inhibition [1]: 48.6%
SMILES: O[C@@H](COc1ccc(Cl)cc1)CN1CCN(Cc2ccc(Cl)c(Cl)c2)CC1

inhibition [1]: 48.6%
SMILES: O[C@H](COc1ccc(C(F)(F)F)cc1)CN1CCN(Cc2ccccc2F)CC1

inhibition [1]: 69.5%
IC50 [3]: 100 nM
SMILES: O[C@@H](COc1ccc(F)cc1)CN1CCN(Cc2ccc(Cl)c(Cl)c2)CC1
IC50 [2]: 870 nM
Ratio IC50 [4]: 8.7

inhibition [1]: 61.5%
SMILES: O[C@@H](COc1ccc(C(F)(F)F)cc1)CN1CCN(Cc2ccc(Cl)cc2)CC1

inhibition [1]: 51.1%
SMILES: O[C@@H](COc1ccc(F)cc1)CN1CCN(c2ccccc2F)CC1

inhibition [1]: 59.2%
IC50 [3]: 15500 nM
SMILES: O[C@H](COc1ccc(C(F)(F)F)cc1)CN1CCN(c2ccc(F)cc2)CC1

inhibition [1]: 43.1%
SMILES: O[C@@H](COc1ccc(C(F)(F)F)cc1)CN1CCN(Cc2cccc(Cl)c2)CC1

inhibition [1]: 56.5%
IC50 [3]: 12300 nM
SMILES: O[C@@H](COc1ccc(F)cc1)CN1CCN(Cc2c(F)cccc2Cl)CC1

inhibition [1]: 61.3%
IC50 [3]: 12000 nM
SMILES: COc1cccc(N2CCN(C[C@@H](O)COc3ccc(F)cc3)CC2)c1

inhibition [1]: 38.8%
IC50 [3]: 1270 nM
SMILES: O[C@@H](COc1ccc(C(F)(F)F)cc1)CN1CCN(Cc2ccc(Cl)c(Cl)c2)CC1
IC50 [2]: 9200 nM
Ratio IC50 [4]: 7.24

inhibition [1]: 28.3%
SMILES: O[C@H](COc1ccc(Cl)cc1)CN1CCN(c2ccc(F)cc2)CC1

Kp [5]: 3.46
AUC(0-t) [6]: 3140 ng·h/mL
AUC(0-inf) [7]: 3300 ng·h/mL
Tmax [8]: 15 min
half-life [9]: 102 min
AUC(0-t) [10]: 8290 ng·h/mL
inhibition [1]: 68.5%
Cmax [11]: 4660 ng/mL
AUC [12]: 686.6 µg·min/g
IC50 [3]: 480 nM
bioavailability [13]: 67.2%
Tmax [14]: 15 min
half-life [15]: 474 min
Cmax [16]: 1570 ng/mL
SMILES: COc1cccc(N2CCN(C[C@H](O)COc3ccc(C(F)(F)F)cc3)CC2)c1
IC50 [2]: 4080 nM
Ratio IC50 [4]: 8.5

inhibition [1]: 41.2%
SMILES: O[C@H](COc1ccc(Cl)cc1)CN1CCN(Cc2ccc(Cl)c(Cl)c2)CC1

inhibition [1]: 47.5%
SMILES: O[C@@H](COc1ccc(F)cc1)CN1CCN(c2ccc(F)cc2)CC1

inhibition [1]: 43.4%
SMILES: O[C@H](COc1ccc(C(F)(F)F)cc1)CN1CCN(Cc2cccc(Cl)c2)CC1

inhibition [1]: 52.2%
SMILES: O[C@H](COc1ccc(Cl)cc1)CN1CCN(Cc2cccc(Cl)c2)CC1

inhibition [1]: 53.7%
SMILES: O[C@@H](COc1ccc(C(F)(F)F)cc1)CN1CCN(c2ccc(F)cc2)CC1

Kp [5]: 7.63
AUC(0-t) [6]: 260 ng·h/mL
AUC(0-inf) [7]: 276 ng·h/mL
Tmax [8]: 30 min
half-life [9]: 56.5 min
AUClast [17]: 119.1 µg·min/g
inhibition [1]: 55.1%
Cmax [11]: 870 ng/mL
IC50 [3]: 760 nM
bioavailability [13]: 9.94%
Tmax [14]: 15 min
half-life [15]: 186 min
Cmax [16]: 197 ng/mL
SMILES: O[C@H](COc1ccc(C(F)(F)F)cc1)CN1CCN(Cc2c(F)cccc2Cl)CC1
IC50 [2]: 14000 nM
Ratio IC50 [4]: 18.4

inhibition [1]: 50.8%
SMILES: COc1ccccc1N1CCN(C[C@H](O)COc2ccc(C(F)(F)F)cc2)CC1

inhibition [1]: 65.8%
IC50 [3]: 2580 nM
SMILES: O[C@H](COc1ccc(F)cc1)CN1CCN(Cc2cccc(Cl)c2)CC1

inhibition [1]: 56.6%
IC50 [3]: 4230 nM
SMILES: O[C@H](COc1ccc(C(F)(F)F)cc1)CN1CCN(Cc2ccc(Cl)cc2)CC1

inhibition [1]: 50%
SMILES: O[C@H](COc1ccc(F)cc1)CN1CCN(c2ccc(F)cc2)CC1

inhibition [1]: 43.9%
SMILES: COc1cccc(N2CCN(C[C@@H](O)COc3ccc(C(F)(F)F)cc3)CC2)c1

inhibition [1]: 45.6%
SMILES: O[C@H](COc1ccc(C(F)(F)F)cc1)CN1CCN(Cc2ccc(Cl)c(Cl)c2)CC1

inhibition [1]: 56.5%
IC50 [3]: 1080 nM
SMILES: O[C@H](COc1ccc(Cl)cc1)CN1CCN(Cc2ccc(Cl)cc2)CC1

inhibition [1]: 45.5%
SMILES: O[C@@H](COc1ccc(C(F)(F)F)cc1)CN1CCN(Cc2ccccc2F)CC1

inhibition [1]: 48.8%
SMILES: COc1ccccc1N1CCN(C[C@H](O)COc2ccc(Cl)cc2)CC1

inhibition [1]: 47.4%
SMILES: COc1ccccc1N1CCN(C[C@@H](O)COc2ccc(Cl)cc2)CC1

inhibition [1]: 61.1%
IC50 [3]: 2100 nM
SMILES: O[C@@H](COc1ccc(F)cc1)CN1CCN(Cc2cccc(Cl)c2)CC1

inhibition [1]: 65.8%
IC50 [3]: 1560 nM
SMILES: O[C@H](COc1ccc(F)cc1)CN1CCN(Cc2ccc(Cl)cc2)CC1
IC50 [2]: 1350 nM
Ratio IC50 [4]: 0.87

inhibition [1]: 64.2%
IC50 [3]: 230 nM
SMILES: O[C@H](COc1ccc(F)cc1)CN1CCN(Cc2ccc(Cl)c(Cl)c2)CC1
IC50 [2]: 290 nM
Ratio IC50 [4]: 1.26

inhibition [1]: 44.6%
SMILES: COc1cccc(N2CCN(C[C@@H](O)COc3ccc(Cl)cc3)CC2)c1

inhibition [1]: 50.2%
SMILES: O[C@@H](COc1ccc(C(F)(F)F)cc1)CN1CCN(c2ccccc2F)CC1

inhibition [1]: 44.6%
SMILES: O[C@@H](COc1ccc(C(F)(F)F)cc1)CN1CCN(Cc2c(F)cccc2Cl)CC1

inhibition [1]: 54.4%
IC50 [3]: 1420 nM
SMILES: O[C@H](COc1ccc(Cl)cc1)CN1CCN(Cc2c(F)cccc2Cl)CC1
IC50 [2]: 2070 nM
Ratio IC50 [4]: 1.46

inhibition [1]: 48.9%
SMILES: O[C@H](COc1ccc(C(F)(F)F)cc1)CN1CCN(c2ccccc2F)CC1

inhibition [1]: 35.8%
SMILES: O[C@@H](COc1ccc(Cl)cc1)CN1CCN(Cc2ccccc2F)CC1

inhibition [1]: 42%
SMILES: O[C@H](COc1ccc(F)cc1)CN1CCN(c2ccccc2F)CC1

inhibition [1]: 39.7%
SMILES: O[C@@H](COc1ccc(Cl)cc1)CN1CCN(c2ccc(F)cc2)CC1

inhibition [1]: 42.1%
SMILES: O[C@@H](COc1ccc(Cl)cc1)CN1CCN(Cc2ccc(Cl)cc2)CC1

inhibition [1]: 46%
SMILES: COc1cccc(N2CCN(C[C@H](O)COc3ccc(Cl)cc3)CC2)c1

inhibition [1]: 50.7%
SMILES: COc1ccccc1N1CCN(C[C@@H](O)COc2ccc(F)cc2)CC1

inhibition [1]: 41%
SMILES: COc1ccccc1N1CCN(C[C@H](O)COc2ccc(F)cc2)CC1

inhibition [1]: 46.9%
SMILES: O[C@@H](COc1ccc(Cl)cc1)CN1CCN(c2ccccc2F)CC1

inhibition [1]: 20.3%
SMILES: O[C@H](COc1ccc(F)cc1)CN1CCN(Cc2ccccc2F)CC1

inhibition [1]: 44.5%
SMILES: COc1cccc(N2CCN(C[C@H](O)COc3ccc(F)cc3)CC2)c1

inhibition [1]: 35.9%
SMILES: O[C@H](COc1ccc(Cl)cc1)CN1CCN(c2ccccc2F)CC1

inhibition [1]: 56.2%
IC50 [3]: 1790 nM
SMILES: COc1ccccc1N1CCN(C[C@@H](O)COc2ccc(C(F)(F)F)cc2)CC1
IC50 [2]: 3950 nM
Ratio IC50 [4]: 2.21

inhibition [1]: 40.9%
SMILES: O[C@@H](COc1ccc(Cl)cc1)CN1CCN(Cc2c(F)cccc2Cl)CC1

inhibition [1]: 41.5%
SMILES: O[C@H](COc1ccc(Cl)cc1)CN1CCN(Cc2ccccc2F)CC1

inhibition [1]: 62.1%
IC50 [3]: 11400 nM
SMILES: O[C@H](COc1ccc(F)cc1)CN1CCN(Cc2c(F)cccc2Cl)CC1

inhibition [1]: 50.1%
SMILES: O[C@@H](COc1ccc(F)cc1)CN1CCN(Cc2ccc(Cl)cc2)CC1

inhibition [1]: 23.8%
SMILES: O[C@@H](COc1ccc(F)cc1)CN1CCN(Cc2ccccc2F)CC1

inhibition [1]: 46%
SMILES: O[C@@H](COc1ccc(Cl)cc1)CN1CCN(Cc2cccc(Cl)c2)CC1
